# An excerpt weighted towards active compounds, which were near 3.8% of everything screened.
# Exocytosis inh – lytic granule exocytosis inhibition; TALL-104 LAMP-1 surface exposure, flow cytometry; cells stimulated with thapsigargin and PMA; inhibition, % at 10 µM; hit rate 0.66% among 360,000; AID 651702;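 active = inhibition above about 55%, limit read from the data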
# MPTP block – inhibitors of mitochondrial permeability transition pore. inhibition, % at 10 µM. isolated mouse mitochondria, Ca2+ swelling absorbance, 30 min. hit rate 1.4% among 360,000;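 active = inhibition of 50% or more, scaled per plate between neutral and stimulator controls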;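 also: 0% = DMSO wells given calcium and 100% = 1 mM EGTA wells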
# V-ATPase pHluor – regulators of yeast V-ATPase proton transport. AID 504577. response, % at 10 µM. S. cerevisiae, pHLuorin cytosolic pH fluorescence. hit rate 0.37% among 350,000; in the data active = response mostly above about 7.3%, no sharp cut-off; inactive = mostly below about 5.4%; also: actives read high
# B2AR ag – agonists of human beta-2 adrenergic receptor inducing internalization | P07550 | response, % (no concentration beside the values) | hit rate 0.43% among 340,000 | Am2.2-beta2AR cells, FAP receptor internalization, flow cytometry | AID 504454;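 active = response above a set limit, near 3 SD of response in nonfluorescent compounds, cut at about 42% in these data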
# Target sequence (P07550 whole entry, looked up): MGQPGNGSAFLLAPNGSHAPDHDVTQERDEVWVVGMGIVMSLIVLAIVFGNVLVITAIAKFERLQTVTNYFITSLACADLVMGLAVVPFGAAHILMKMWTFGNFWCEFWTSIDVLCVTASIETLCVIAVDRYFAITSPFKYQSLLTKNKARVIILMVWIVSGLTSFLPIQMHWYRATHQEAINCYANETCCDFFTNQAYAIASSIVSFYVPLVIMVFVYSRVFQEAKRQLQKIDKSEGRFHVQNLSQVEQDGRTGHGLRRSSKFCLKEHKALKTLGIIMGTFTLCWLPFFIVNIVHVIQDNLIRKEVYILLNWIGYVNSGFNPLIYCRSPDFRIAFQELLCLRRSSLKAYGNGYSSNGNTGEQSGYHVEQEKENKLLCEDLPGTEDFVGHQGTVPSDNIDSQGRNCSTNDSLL
# T cell modulator – T cell immune modulation candidate; AID 2052; response (vesicle binding), % at 7 µM; hit rate 0.068% among 330,000; 2C CD8+ T cell-vesicle binding, flow cytometry; hits give low values;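 active = response, share of CD8 T cells binding vesicles, and their 90th percentile fluorescence all below set limits, cut at about 80% in these data, passing the limit was not always enough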;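 also: values below 100% mean blocked vesicle binding to the CD8+ T cells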
#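 material = purified 2C TCR transgenic mouse naive CD8+ T cells | controls = Unloaded micro-vesicles (low), QL9 vesicles with 0.7% DMSO (high) | detection = cytometric PE anti-B7-1 and Alexa647 anti-CD8 signals after 1% paraformaldehyde fixation | incubation = binding step 1.5 h, 37 °C, antibody labelling 20 min, ice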
# rCAG RNA binder – molecules binding r(CAG) RNA repeats; r(CAG) RNA repeat, TO-PRO-1 dye displacement fluorescence; inhibition, % at 3 µM; hit rate 1.3% among 370,000; AID 651821;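 active = inhibition above the plate cutoff, the mean of all test compounds on that plate plus 3 SD, cut at about 35% in these data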;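 also: 0% = DMSO alone and 100% = 100 µM mitoxantrone as full dye displacement; higher means more dye released from RNA so lower well fluorescence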
# Rh123 counter – membrane potential counter-screen of mitochondrial pore inhibitors | isolated mitochondria, Rhodamine 123 fluorescence | hit rate 78% among 5,000 | inhibition, % at 10 µM | shares compounds with MPTP block; in the data active = inhibition above about 22%;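 also: 0% = DMSO vehicle and 100% = positive control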
# MPTP abs DR – dose response confirmation of mitochondrial permeability transition pore inhibitors | shares compounds with MPTP block | hit rate 58% among 780 | isolated mitochondria swelling, absorbance | IC50, µM; in the data active = IC50 below about 20 µM
# MPTP counter DR – active in counter-screen for permeability transition pore inhibitors; IC50, µM; isolated mitochondria counterscreen, fluorescence read-out; AID 651564; hit rate 49% among 780; shares compounds with MPTP block; in the data active = IC50 below about 80 µM
# An asterisk follows results filed as active; i = inactive; · = no result given; + = active, no number.
SMILES,Exocytosis inh,MPTP block,V-ATPase pHluor,B2AR ag,T cell modulator,rCAG RNA binder,Rh123 counter,others
COc1cccc(CNC(=O)[C@H]2CCCN2C(=O)[C@H]2CCCN2C(=O)c2cccc(OC)c2)c1,·,·,·,·,·,-0.1,·,
O=[N+]([O-])c1ccc(Sc2n[nH]c(-c3ccc(Cl)cc3Cl)n2)nc1,0.3,90.4*,-3.1,0.1,371.9,7.0,0.2,MPTP abs DR=19.8*;MPTP counter DR=5.76*
S=C(NCC1CCCCC1)Nc1cccnc1,-2.9,0.8,0.6,-2.9,332.1,-2.2,·,
COc1ccc(C(C)=O)cc1COc1cc(C)c(Cl)c(C)c1,1.7,2.6,10.7,5.5,240.1,-0.3,·,
CCOC(=O)c1sc(NC(=O)CSc2nc(C)cc(C)n2)c(C#N)c1C,4.3,58.0*,1.5,-5.4,410.0,8.9,39.7*,
CC(C1CC1)N(Cc1ccccc1)C(=S)Nc1cccc(C(F)(F)F)c1 (configuration not stated),1.9,65.4*,1.9,5.4,475.7,-7.2,84.6*,
CC(C)(C)c1ccc(C(=O)c2c[nH]c(C(=O)NCC3CCCO3)c2)cc1 (configuration not stated),1.5,70.0*,-0.7,-2.4,538.9,-10.5,12.4,MPTP abs DR=i;MPTP counter DR=27.4*
CCOC(=O)c1csc(NC(=O)C2CCCN(S(=O)(=O)c3ccccc3[N+](=O)[O-])C2)n1 (configuration not stated),·,·,·,·,·,3.2,·,
Cc1ccc(-c2csc3ncnc(NS(=O)(=O)c4ccc(Cl)cc4)c23)cc1,1.5,85.4*,0.4,7.1,229.0,15.0,63.3*,
COC(=O)[C@]12C[C@H](CC(=O)NCc3ccc(C)o3)C(=O)N(Cc3ccc4c(c3)OCO4)C1=C[C@H](C(C)(C)C)O[C@@H]2C,·,·,·,·,·,0.6,·,
Oc1c(Cl)cc(Cl)cc1CNc1nc2ccccc2[nH]1,-1.9,71.7*,-5.6,5.9,165.3,9.1,76.7*,
CC(C)CNC(=O)OCc1cn(Cc2c(F)cccc2F)nn1,·,·,·,·,·,-0.9,·,
CC(=O)N1CCCN(S(=O)(=O)c2ccc3c(c2)c(=O)n(C)c(=O)n3C)CC1,·,·,·,·,·,3.1,·,
CCc1ccc(OCC(O)CN2CCC(CN3C(=O)c4cccc5cccc(c45)C3=O)CC2)cc1 (configuration not stated),13.5,83.6*,0.2,0.2,807.7,3.6,-0.4,MPTP abs DR=4.93*;MPTP counter DR=19.7*
Cc1ccc2nc(/C(C#N)=C\c3ccc(N4CCCCC4)c([N+](=O)[O-])c3)[nH]c2c1,2.4,55.7*,0.8,7.3,285.3,9.6,63.5*,
CS(=O)(=O)Nc1ccccc1C(=O)Nc1cc(Cl)cc(Cl)c1,3.9,97.3*,-1.3,13.5,361.7,12.8,83.0*,
CN(C)S(=O)(=O)c1cc(NC(=O)CSc2nn(-c3ccc(Cl)cc3)c(=S)s2)ccc1Cl,2.1,69.9*,-3.7,-1.4,311.2,19.7,81.2*,
O=S(=O)(c1ccccc1)c1nc(NCc2ccccc2)sc1Cl,-2.0,9.3,-1.4,-9.7,145.6,1.2,·,
CCOC(=O)c1nnc(-c2cccs2)nc1Oc1ccc(Cl)cc1,2.7,+,-1.6,11.5,524.6,-1.0,-5.1,MPTP abs DR=>100;MPTP counter DR=>80
O=C(CSc1nnc2c(n1)[nH]c1ccccc12)Nc1cccc(S(=O)(=O)N2CCOCC2)c1,-5.8,51.5*,4.9,-0.5,90.4,8.4,35.0*,
CCOC(=O)C1=CCN(S(=O)(=O)c2ccc(Cl)cc2)C1c1cccc(Br)c1 (configuration not stated),·,·,·,·,·,2.3,·,
O=[N+]([O-])c1ccc(N/N=C/c2sc(N3CCOCC3)nc2-c2ccccc2)c(S(=O)(=O)Nc2ccccc2Cl)c1,2.5,91.1*,-4.0,-295.1,·,6.3,65.1*,
Cc1ccc2nc(-c3ccc(NC(=S)NC(=O)C(C)C)cc3)sc2c1,49.0,2.1,1.0,8.3,242.7,2.9,·,
CCCCC[C@@H]1C=C(C(=O)O)[C@H](c2ccc(CC)cc2)N1S(=O)(=O)c1ccc(C)cc1,-1.1,1.9,4.4,-1.0,0.0,8.1,·,
Oc1ccccc1C=NN1CCN(Cc2ccccc2)CC1,·,·,·,·,·,-1.4,·,
SMILES,Exocytosis inh,MPTP block,V-ATPase pHluor,B2AR ag,T cell modulator,rCAG RNA binder,Rh123 counter,others
CC(=NN1CCN(c2ccccn2)CC1)c1ccccc1O,·,·,·,·,·,-1.0,·,
CC(=O)O[C@H]1CC[C@@]2(C)[C@@H](CC[C@H]3[C@@H]4CC[C@H](C(C)O)[C@@]4(C)CC(=O)[C@@H]32)C1 (some centres not stated),-5.6,0.6,2.5,0.0,226.4,-3.6,·,
COc1ccc(Cl)cc1N(CC(=O)NCCSCc1ccccc1)S(C)(=O)=O,1.0,-0.4,-0.4,-8.6,169.4,-9.5,·,
CN1CC=C(c2ccccc2)N(c2ccc(Br)cc2)C1=O,·,·,·,·,·,7.0,·,
O=C(NN=Cc1ccco1)c1cccnc1,·,·,·,·,·,1.2,·,
CCN(CC)CCn1c(=N)n(CC(O)COc2cccc(C)c2)c2ccccc21 (configuration not stated),22.8,71.1*,0.7,30.5,175.6,11.1,-4.3,MPTP abs DR=4.47*;MPTP counter DR=66.3*
COC(=O)C1CN(CCc2ccccc2)CCS(=O)(=O)N1Cc1ccccc1F (configuration not stated),·,·,·,·,·,-2.2,·,
O=C(CSc1ccc(Cl)cc1)Nc1cccc(-c2nnc(-c3ccco3)o2)c1,-2.9,69.9*,3.7,-12.2,424.1,7.5,59.0*,
CC(=O)n1cc(N(C(=O)CCl)c2ccccc2)c2ccccc21,-7.3,1.7,-1.1,-11.9,424.7,-2.5,·,
O=C(O)c1ccc(S(=O)(=O)N(Cc2cccs2)CC2CCCO2)cc1 (configuration not stated),2.5,0.6,-7.3,-7.1,164.4,-1.5,·,
C=CCN1[C@H](C)COc2cccc(N3CCCC3)c2S1(=O)=O,·,·,·,·,·,0.7,·,
COc1ccccc1OC(=O)Nc1ccc(Cl)cc1,-1.4,58.2*,-1.4,1.2,495.7,-2.8,75.0*,
FC(F)Sc1ccc(NC(=S)NCc2ccccc2)cc1,1.1,85.2*,-2.5,1.3,215.9,9.5,92.3*,
C[C@@H](NC(=O)C[C@H]1CC[C@H]2[C@@H](COc3ccc(NC(=O)Nc4ccccc4)cc3C(=O)N2C)O1)c1ccccc1,·,·,·,·,·,11.1,·,
CC(=O)Nc1ccc(NC(=O)c2cc(-c3cc(C)cc(C)c3O)n[nH]2)cc1,9.7,1.1,-0.7,4.6,188.3,13.4,·,
C=CCN1[C@@H](Cc2ccccc2)COc2cccc(F)c2S1(=O)=O,·,·,·,·,·,1.4,·,
CCN1CCN(c2ccc(Nc3ccnc4ccccc34)cc2)CC1,-2.4,0.2,-1.4,10.4,243.5,5.1,·,
Cc1sc2ncnc(NCC(C)(C)N3CCOCC3)c2c1C,-0.3,80.2*,0.9,4.1,56.2*,-6.5,84.1*,
Cc1cc(C(=O)CSc2nc(N)cc(=O)[nH]2)c(C)n1-c1ccc(OC(F)F)cc1,1.3,98.0*,1.1,5.1,175.9,2.7,89.2*,
O=C(CCc1ccccc1)N[C@H]1[C@@H](OC(=O)c2cccnc2)CCC[C@@]12C(=O)N(Cc1ccccc1)c1ccccc12,·,·,·,·,·,10.1,·,
Cc1ccc(-n2c(SCC(=O)NN=Cc3ccc(-c4ccccc4)cc3)nnc2-c2ccccc2)cc1,·,·,·,·,·,11.8,·,
O=C(O)c1ccc(COc2ccccc2/C=C2/NC(=O)N(c3cccc(Cl)c3)C2=O)cc1,0.9,-2.2,-4.0,16.5,41.5,27.2,·,
